Data taken from article PMC3150610 (Journal of medicinal chemistry, 2011).
One block for each compound: values may come before it.

Key:
[1] = molecular target: Human α-thrombin (Homo sapiens, UniProt P00734); format: biochemical; settings: for fold change in IC50 (weaker) relative to 12a: comparator 12a; for fold weaker thrombin inhibition of di-sulfated dimers: comparator not given
[2] = molecular target: human thrombin (Homo sapiens, UniProt P00734); assay: Michaelis-Menten kinetics of Spectrozyme TH hydrolysis by thrombin; format: biochemical; settings: for VMAX of Spectrozyme TH hydrolysis: pH 7.4
Outline: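 Human α-thrombin (5–10 nM) with Spectrozyme TH at 10 to 600 μM, at fixed test compound levels of 0–30 μM. Run in 20 mM Tris-HCl, pH 7.4, at 37 °C. Initial rate taken from the linear rise in A405 while under 10% of substrate was consumed. Data fitted to the Michaelis-Menten equation for KM and VMAX.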

[3] = tested on: citrated human plasma; assay: Prothrombin time; settings: thromboplastin initiator
Outline: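 Test compound brought up in citrated human plasma and held 30 s at 37 °C. Pre-warmed thromboplastin (reconstituted per manufacturer, 37 °C) then added and clotting time read on a fibrometer in a one-stage assay. Deionized water served as the no-anticoagulant control. Run in duplicate. Quadratic trendline fit gave the concentration doubling PT.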

[4] = tested on: citrated human plasma; assay: Activated partial thromboplastin time; settings: ellagic acid initiator
Outline: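 Test compound in citrated human plasma with pre-warmed APTT reagent (0.2% ellagic acid), incubated 4 min. Clotting started with 25 mM CaCl2 at 37 °C and time to clot read on a fibrometer. One-stage recalcification format, each assay in duplicate. Clotting time versus concentration fitted to a quadratic trendline to get the concentration that doubles APTT.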

- fold change in IC50 (weaker) relative to 12a [1]: 2.2 fold
Compound: CCOC(=O)c1c(COc2cc3c(C(=O)OCC)c(CN4CCOCC4)oc3cc2OC)oc2cc(OC)c(OS(=O)(=O)[O-])cc12.[Na+] [compound 13]

- fold change in IC50 (weaker) relative to 12a [1]: 6.2 fold
Compound: COc1cc2oc(C)c(C(=O)O)c2cc1OCc1oc2cc(OC)c(OS(=O)(=O)[O-])cc2c1C(=O)O.[Na+] [compound 15]

- fold weaker thrombin inhibition of di-sulfated dimers [1]: 6–17 fold
Compound: CCOC(=O)c1c(C)oc2cc(OCc3oc4cc(OC)c(OS(=O)(=O)[O-])cc4c3C(=O)OCC)c(OS(=O)(=O)[O-])cc12.[Na+].[Na+] [compound 17]

- mechanism of thrombin inhibition ([2]; Michaelis-Menten kinetics): non-competitive, allosteric mechanism
- VMAX of Spectrozyme TH hydrolysis ([2]; in presence of 1.5 μM 12a): 97 ± 13 mAUmin^−1μM^−1
- VMAX of Spectrozyme TH hydrolysis ([2]; in presence of 3.0 μM 12a): 107 ± 14 mAUmin^−1μM^−1
- VMAX of Spectrozyme TH hydrolysis ([2]; in presence of 10.5 μM 12a): 73 ± 13 mAUmin^−1μM^−1
- VMAX of Spectrozyme TH hydrolysis ([2]; in presence of 30 μM 12a): 66 ± 6 mAUmin^−1μM^−1
- decrease in maximal velocity of reaction ([2]; upon approximately 50% saturation of the enzyme): ~ 34%
Compound: CCOC(=O)c1c(C)oc2cc(OC)c(OCc3oc4cc(OC)c(OS(=O)(=O)[O-])cc4c3C(=O)OCC)cc12.[Na+] [12a]

- fold increase in potency, ethyl to isopropyl at 6-position ([1]; 12f versus 12e): ~4 fold
Compound: CCOC(=O)c1c(C)oc2cc(OC(C)C)c(OCc3oc4cc(OC(C)C)c(OS(=O)(=O)[O-])cc4c3C(=O)OCC)cc12.[Na+] [12f]

Compound: COC(=O)c1c(C)oc2cc(OC)c(OCc3oc4cc(OC)c(OS(=O)(=O)[O-])cc4c3C(=O)OC)cc12.[Na+] [12b]
- concentration required to double PT (2×PT) [3]: 850 to 2100 µM

- fold change in IC50 (weaker) relative to 12a [1]: 6.2 fold
Compound: COCCOC(=O)c1c(C)oc2cc(OC)c(OCc3oc4cc(OC)c(OS(=O)(=O)[O-])cc4c3C(=O)OCCOC)cc12.[Na+] [12d]

- fold weaker thrombin inhibition of di-sulfated dimers [1]: 6–17 fold
Compound: CCOC(=O)c1c(C)oc2cc(OC)c(OCc3oc4cc(OS(=O)(=O)[O-])c(OS(=O)(=O)[O-])cc4c3C(=O)OCC)cc12.[Na+].[Na+] [compound 18]

- fold improvement of inhibition potency with lipophilicity of 3-ester ([1]; across 12a, 12b, 12c): 8.2 fold
Compound: COc1cc2oc(C)c(C(=O)OC(C)(C)C)c2cc1OCc1oc2cc(OC)c(OS(=O)(=O)[O-])cc2c1C(=O)OC(C)(C)C.[Na+] [12c]
- concentration required to double APTT (2×APTT) [4]: 355 to 1250 µM

Compound: CCOC(=O)c1c(C)oc2cc(OCC)c(OCc3oc4cc(OCC)c(OS(=O)(=O)[O-])cc4c3C(=O)OCC)cc12.[Na+] [12e]
- concentration required to double APTT (2×APTT) [4]: 355 to 1250 µM

- fold loss of affinity from t-butyl ester dimer ([1]; comparator printed as dimer 2c): more than 270 fold
Compound: COc1cc2oc(C)c(C(=O)N3CCOCC3)c2cc1OCc1oc2cc(OC)c(OS(=O)(=O)[O-])cc2c1C(=O)N1CCOCC1.[Na+] [compound 14]
